CHO parental Ca: counter-screen for OX1R antagonists: effect in parental CHO cells | inhibition, % at 5.6 µM | parental CHO-K1, ATP-induced calcium, Fluo-8 fluorescence | hit rate 0.63% among 330,000;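 active = inhibition above that plate's mean sample inhibition plus 3 SD, cut at about 26% in these data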;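 also: 0% = ATP-challenged DMSO wells and 100% = DMSO wells without ATP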
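Material: parental CHO cells / Compound: single nominal dose of 5.6 µM per compound / Signal: Fluo-8 fluorescence / Replicates: singlicate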
TAAR1 antagonist: antagonists of human TAAR1; Q96RJ0; CHO RD-HGA16 TAAR1, Fluo-8 calcium fluorescence, antagonist; inhibition, % at 3 µM; hit rate 1.5% among 360,000; AID 624466;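 active = inhibition above a per-plate cutoff, the mean inhibition of test compounds on that plate plus 3 SD, cut at about 49% in these data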;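 also: 0% = DMSO plus EC80 beta-PEA response and 100% = DMSO alone without agonist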
Target sequence (Q96RJ0 whole entry, looked up): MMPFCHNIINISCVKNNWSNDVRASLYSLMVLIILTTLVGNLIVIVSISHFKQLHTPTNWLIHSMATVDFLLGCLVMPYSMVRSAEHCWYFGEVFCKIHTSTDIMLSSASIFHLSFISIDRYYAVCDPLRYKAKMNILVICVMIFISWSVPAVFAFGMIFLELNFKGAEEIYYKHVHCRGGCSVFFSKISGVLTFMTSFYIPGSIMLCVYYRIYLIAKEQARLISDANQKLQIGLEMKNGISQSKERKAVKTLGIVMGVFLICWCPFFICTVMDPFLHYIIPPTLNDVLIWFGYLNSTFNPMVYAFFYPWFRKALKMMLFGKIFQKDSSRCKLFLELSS
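test system = CHO RD-HGA16 cells bearing hTAAR1 | replication = singlicate | controls = DMSO-only wells and EC80 β-PEA-stimulated wells | reagent = EC80 β-phenethylamine stimulus | read-out basis = percent inhibition of PEA-evoked calcium signal, max/basal emission ratio | schedule = seeding 17-24 h prior, 75-min 37 °C, 30-min RT dye loading | signal = kinetic Fluo-8 calcium fluorescence measurement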
TAAR1 ag: agonists of human TAAR1 | CHO RD-HGA16 TAAR1, Fluo-8 calcium fluorescence; vehicle wells 0%, saturating PEA agonist 100% | activation, % at 3 µM | hit rate 0.99% among 360,000 | AID 624467;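 active = activation above the mean activation of all test compounds in the run plus 3 SD, cut at about 38% in these data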
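Test system: RD-HGA16 (CHO) cells co-expressing Gα16 and hTAAR1 | Doses: Single dose, 3 µM | Schedule: 17-24 h seeding, 75 min 37 °C dye, 30 min RT | Evaluation: % activation from peak over basal fluorescence ratio, DMSO-to-PEA scaled | Technique: Kinetic Fluo-8 calcium fluorescence | Benchmarks: Low control DMSO, high control PEA (EC100)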
OX1R antag-1: blocks the human orexin 1 receptor | inhibition, % at 6.6 µM | hit rate 1.8% among 330,000 | O43613 | OX1R-expressing cells, FRET antagonist read-out; in the data active = inhibition mostly above about 38%, no sharp cut-off; inactive = mostly below about 40%;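 also: 0% = agonist challenge alone and 100% = reference antagonist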
GalR3 antag: human GalR3 antagonism; AID 651719; HEK293 GalR3-CNG cAMP membrane potential fluorescence; galR3 body fused to GalR1 C-terminus; inhibition, % at 3 µM; hit rate 0.44% among 360,000; O60755;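 active = inhibition above the screen-wide average plus 3 SD, cut at about 13% in these data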;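 also: forskolin and galanin both at EC90 stimulate the cells; cAMP rise reported by CNG channel membrane potential dye signal; 0% = forskolin plus galanin with DMSO and 100% = forskolin alone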
Target sequence (O60755 1-299 limits assumed): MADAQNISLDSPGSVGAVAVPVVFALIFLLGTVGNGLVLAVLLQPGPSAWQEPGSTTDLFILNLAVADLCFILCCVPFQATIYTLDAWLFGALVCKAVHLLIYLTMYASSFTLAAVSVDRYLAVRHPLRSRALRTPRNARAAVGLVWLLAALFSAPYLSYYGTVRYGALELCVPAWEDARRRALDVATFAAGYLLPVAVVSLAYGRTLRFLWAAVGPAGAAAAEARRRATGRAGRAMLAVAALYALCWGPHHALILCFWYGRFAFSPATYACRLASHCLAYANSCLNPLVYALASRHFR
OX1R antag-2: antagonists of human orexin 1 receptor; hit rate 0.43% among 330,000; AID 434989; inhibition, % at 5 µM; CHO/OX1R cells, Fluo-8 calcium fluorescence, orexin A;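 active = inhibition above its plate's threshold, mean inhibition of all tested compounds on the plate plus 3 SD, cut at about 37% in these data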;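 also: 0% = orexin A challenge wells and 100% = SB-334867-A antagonist wells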
GalR3 conf: GalR3 (human) antagonism, confirmation; shares compounds with GalR3 antag; HEK293 GalR3 CNG cAMP biosensor, membrane potential fluorescence; galR3 fused to GalR1 carboxy tail; challenged with forskolin and galanin at EC90; inhibition, % at 3 µM; hit rate 59% among 1,600;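 active = inhibition above the primary screen's cutoff, the mean inhibition of all screened compounds plus 3 SD, cut at about 13% in these data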;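 also: 0% = forskolin plus galanin and 100% = forskolin alone with DMSO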
CNG parental: parental cell agonism counter-screen for GalR3 antagonists; shares compounds with GalR3 antag; HEK293-CNG parental cells, cAMP membrane potential fluorescence; normalised: DMSO wells 0%, forskolin wells 100%; hit rate 10% among 1,600; activation, % at 3 µM; in the data active = activation above about 1.3%
The depositor's hits bear a star. Compounds with a hit are over-represented: about 4.3% of the library has one in this group of screens.

For CCO[C@@H]1OC(C(N)=O)=C[C@H](c2ccc(C(F)(F)F)cc2)[C@H]1CCCO the results were CHO parental Ca -4, TAAR1 antagonist 7, TAAR1 ag 1, OX1R antag-1 4, GalR3 antag 16*, OX1R antag-2 1, GalR3 conf 5 and CNG parental 0.
`Cc1ccc(C(=O)Nc2ccccc2C(=O)N2CC(C)OC(C)C2)cc1` (configuration not stated) gave TAAR1 antagonist -9, TAAR1 ag 0 and GalR3 antag 2.
Screening CCC[C@@H](O)c1cc2cc(OC)c(OC)cc2c(=O)o1 returned CHO parental Ca -12, TAAR1 antagonist 5, TAAR1 ag 11, OX1R antag-1 -1, GalR3 antag 0 and OX1R antag-2 -25.
Screening Cc1ccc(S(=O)(=O)Nc2ccc(N3CCCCC3)cc2)cc1 returned CHO parental Ca -10, TAAR1 antagonist 6, TAAR1 ag 3, OX1R antag-1 10, GalR3 antag -5 and OX1R antag-2 -5.
For Cn1nc([N+](=O)[O-])c(C(C#N)c2ccccn2)c(Cl)c1=O (configuration not stated) the results were CHO parental Ca 5, TAAR1 antagonist 1, TAAR1 ag 2, OX1R antag-1 13, GalR3 antag -6 and OX1R antag-2 -3.
COc1ccc(CC2(CO)CCN(Cc3cnn(-c4ccc(F)cc4)c3)CC2)cc1 was read as CHO parental Ca -6, TAAR1 antagonist 4, TAAR1 ag -1, OX1R antag-1 4, GalR3 antag 17*, OX1R antag-2 -12, GalR3 conf 5 and CNG parental 1.5*.
For CC(O)CC(=O)OC[C@]12CC[C@H]3[C@@](C)(CC[C@H]4C(C)(C)CCC[C@]34C)[C@@H]1CC(C1=CC(=O)OC1O)O2 (some centres not stated) the results were TAAR1 antagonist 27, TAAR1 ag 4, GalR3 antag 23*, GalR3 conf 22* and CNG parental 1.
For CCNC(=O)CSc1nc2cc(S(=O)(=O)Nc3ccc(OC)cc3)ccc2o1 the results were CHO parental Ca -7, TAAR1 antagonist 5, TAAR1 ag 7, OX1R antag-1 33, GalR3 antag 0 and OX1R antag-2 -11.
For OC[C@@H]1CN(Cc2ccc(F)cc2)C[C@H](n2cnc3c(Nc4ccccc4)ncnc32)O1 the results were TAAR1 antagonist 39, TAAR1 ag 11 and GalR3 antag -8.
Nc1ncnc2c1ncn2[C@@H]1O[C@H](C(=O)NS(=O)(=O)c2ccccc2[N+](=O)[O-])[C@@H](O)[C@H]1O was read as TAAR1 antagonist -4, TAAR1 ag 1, GalR3 antag 39*, GalR3 conf 27* and CNG parental 0.
For CCN(C(=O)COC(=O)CCC(=O)c1ccccc1)c1c(N)n(Cc2ccccc2)c(=O)[nH]c1=O the results were CHO parental Ca -7, TAAR1 antagonist 1, TAAR1 ag 1, OX1R antag-1 5, GalR3 antag -5 and OX1R antag-2 0.
Screening O=C(COc1ccc2c(c1)oc(=O)c1ccccc12)NC(Cc1ccc(Cl)cc1)C(=O)O (configuration not stated) returned CHO parental Ca 0, TAAR1 antagonist -28, TAAR1 ag 3, OX1R antag-1 10, GalR3 antag 26*, OX1R antag-2 13, GalR3 conf 4 and CNG parental 0.
For O=C(CNCCc1ccc(Cl)cc1)Nc1ccc(C(=O)N2CCCCC2)cc1 the results were CHO parental Ca -7, TAAR1 antagonist 18, TAAR1 ag 26, OX1R antag-1 27, GalR3 antag -11 and OX1R antag-2 -7.
`O=C(COC(=O)C(O)C(O)C(=O)OCC(=O)c1ccc(C(F)(F)F)cc1)c1ccc(C(F)(F)F)cc1` (configuration not stated) gave CHO parental Ca 1, TAAR1 antagonist 7, TAAR1 ag 2, OX1R antag-1 12, GalR3 antag 13*, OX1R antag-2 -13, GalR3 conf 10 and CNG parental 0.
For Cn1c(COc2ccccc2)nnc1SCC(=O)Nc1nnc(C2CC2)s1 the results were TAAR1 antagonist -11, TAAR1 ag 1 and GalR3 antag 0.
For CCOc1ccc(CCN2C(=S)N([C@@H](CC(C)C)CN3CCCC3CN3C(=S)NC[C@@H]3Cc3ccc(O)cc3)C[C@@H]2Cc2ccc(O)cc2)cc1 (some centres not stated) the results were TAAR1 antagonist -15, TAAR1 ag 1 and GalR3 antag -4.
Screening N#C/C(=C\c1ccccc1)C(=O)Nc1nncs1 returned CHO parental Ca -14, TAAR1 antagonist -13, TAAR1 ag 12, OX1R antag-1 4, GalR3 antag 16*, OX1R antag-2 -19, GalR3 conf 9 and CNG parental 0.
`O=C(O)c1ccc(NC(=O)c2cccc(N3C(=O)C4C5CCC(C5)C4C3=O)c2)cc1` (configuration not stated) gave CHO parental Ca 5, TAAR1 antagonist -9, TAAR1 ag 1, OX1R antag-1 2, GalR3 antag -2 and OX1R antag-2 2.
`CCOC(=O)C1=C(C)NC2=C(C(=O)CCC2)C1c1cn(Cc2ccc(Cl)cc2Cl)nc1-c1ccccc1` (configuration not stated) gave CHO parental Ca -26, TAAR1 antagonist 1, TAAR1 ag 13, OX1R antag-1 25, GalR3 antag 16*, OX1R antag-2 13, GalR3 conf 13* and CNG parental 6.2*.
For O=C(c1cccc(S(=O)(=O)N2CCN(c3ccc(F)cc3)CC2)c1)N1CCCC(C(F)(F)F)C1 (configuration not stated) the results were CHO parental Ca 37*, TAAR1 antagonist -6, TAAR1 ag 0, OX1R antag-1 20, GalR3 antag 99*, OX1R antag-2 -4, GalR3 conf 95* and CNG parental -1.
For CCCCCCNC(=O)CC(NS(=O)(=O)c1ccc(OC)cc1)C(C)C (configuration not stated) the results were CHO parental Ca -27, TAAR1 antagonist 0, TAAR1 ag 1, OX1R antag-1 28, GalR3 antag 21*, OX1R antag-2 -36, GalR3 conf -2 and CNG parental 0.
For O=C(NCCc1ccccc1Cl)[C@@H]1CCCN1C(=O)[C@@H](NS(=O)(=O)c1ccc(F)cc1F)C1CCCCC1 the results were TAAR1 antagonist 43, TAAR1 ag 27 and GalR3 antag -1.
`CSc1ccccc1NC(=O)c1cnc2scc(C)n2c1=O` gave CHO parental Ca -20, TAAR1 antagonist -7, TAAR1 ag 0, OX1R antag-1 14, GalR3 antag 23*, OX1R antag-2 -26, GalR3 conf 5 and CNG parental 0.
COc1ccccc1Cn1c(C)c(C(=O)NCc2ccco2)sc1=O was read as TAAR1 antagonist -5, TAAR1 ag 2 and GalR3 antag 1.
